Sampled rows, rich in hits. Any-hit rate of the full collection: about 1.4%.
CHT block – inhibitors of human choline transporter CHT; High affinity choline transporter 1 (Homo sapiens), Q9GZV3; CHT-expressing cells, membrane potential dye, choline response; active compounds read low; B-score at 10 µM; 0.86% of 310,000 active; AID 488975, 2010;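 active means B-score over 3 SD under the library average, and starting fluorescence ratio not unusually high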;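 further: choline stimulus applied at its EC90 after an EC20 pre-addition; B-score computed on integrated fluorescence ratio after choline addition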
TNAP act hiacc – TNAP activators at high phosphate acceptor level, primary screen, biochemical, luminescence, uHTS | purified TNAP, CDP-star luminescence, 1 M DEA, 30 min; active compounds read high; 0 = EDTA background, 1 = DMSO-only activity | activation factor at 20 µM | 200,000 tested, under 10 active;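 active means activation factor at least 2 at 20 µM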
Target sequence (P05186 whole entry, looked up): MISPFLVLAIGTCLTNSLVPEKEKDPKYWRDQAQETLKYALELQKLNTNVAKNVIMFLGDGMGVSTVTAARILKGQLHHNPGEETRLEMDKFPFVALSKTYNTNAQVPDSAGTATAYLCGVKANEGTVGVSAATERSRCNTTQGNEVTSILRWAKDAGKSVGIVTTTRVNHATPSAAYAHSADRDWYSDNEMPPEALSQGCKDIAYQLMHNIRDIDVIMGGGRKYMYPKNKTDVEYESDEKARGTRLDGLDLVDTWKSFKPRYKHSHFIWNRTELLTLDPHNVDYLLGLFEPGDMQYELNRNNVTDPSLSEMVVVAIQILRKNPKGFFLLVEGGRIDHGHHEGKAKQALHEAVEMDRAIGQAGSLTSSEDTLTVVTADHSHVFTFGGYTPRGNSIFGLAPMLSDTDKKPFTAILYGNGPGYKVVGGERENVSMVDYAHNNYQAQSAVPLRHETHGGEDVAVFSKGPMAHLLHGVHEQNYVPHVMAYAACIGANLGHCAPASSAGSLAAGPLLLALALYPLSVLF
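Dosing: 20 µM single point. System: human TNAP. Amount: TNAP 1/800 final. Incubation: 30 min, room temperature. Read-out: TNAP activation factor scaled between EDTA and DMSO control wells. Signal: luminescence from CDP-star hydrolysis. Medium: 1 M DEA, pH 9.8, Mg2+, Zn2+. Control set: EDTA negative control, DMSO positive control.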
ABCB6 inh 2 – ABCB6 transporter inhibitors, primary screen, K562-ABCB6 cells, flow cytometry, MLPCN library; ATP-binding cassette sub-family B member 6 (Homo sapiens), Q9NP58; K562-ABCB6 porphyrin accumulation, 1 h; active compounds read low; fluorescence ratio to DMSO, % at 10 µM; 0.19% of 360,000 active;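 active means fluorescence ratio to DMSO below 75%, the collection mean minus 3 SD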;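 further: signal is porphyrin accumulated inside mitochondria; lower ratio means ABCB6 inhibition with less porphyrin fluorescence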
TNAP inh no acc – human TNAP enzyme inhibitors, primary screen, biochemical, luminescent, no phosphate acceptor, uHTS; 0.26% of 200,000 active; inhibition, % at 20 µM; purified TNAP, CDP-star luminescence, 30 min; Alkaline phosphatase, tissue-nonspecific isozyme (Homo sapiens), P05186;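 active means tissue-nonspecific alkaline phosphatase inhibition above about 50% at 20 µM in the single-dose screen, limit read from the data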
TNAP inh hi DEA – human TNAP enzyme inhibitors, primary screen, biochemical, luminescent, high phosphate acceptor level, uHTS; Alkaline phosphatase, tissue-nonspecific isozyme (Homo sapiens), P05186; purified TNAP, CDP-star luminescence, 1 M DEA; inhibition, % at 20 µM; 0.03% of 200,000 active; AID 1135, 2008;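 active means over 50% inhibition of tissue-nonspecific alkaline phosphatase at 20 µM in the single-dose screen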
CHT PAM – CHT positive allosteric modulators, primary screen, cell-based, membrane potential dye, choline EC20. AID 488977, 2010. High affinity choline transporter 1 (Homo sapiens), Q9GZV3. 0.49% of 310,000 active. B-score at 10 µM. CHT-expressing cells; active compounds read high; LV-AA mutant CHT in HEK293 cells;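 active means initial fluorescence not abnormally high and integrated response B-score, plate-corrected, over 3 SD above library mean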
CHT block conf – CHT inhibitors, confirmation, cell-based, membrane potential dye, duplicate | 70% of 2,400 active | CHT-expressing cells, choline membrane potential dye; LV-to-AA substituted CHT, HEK293 cells | shares compounds with CHT block | CHT activity remaining % of control (active compounds read low), % at 10 µM;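 active means choline transporter activity left, mean of duplicates at 10 µM, below buffer-only control mean minus 3 SD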;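 further: depolarization triggered by choline at its EC90 following an EC20 pre-addition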
HEK293 CHT ctr – membrane potential effects in parental HEK293, counter-screen for CHT inhibitor project, cell-based, membrane potential dye; shares compounds with CHT block; choline response; active = decrease or increase beyond buffer ±3SD; membrane potential ratio readout (active if shifted either direction beyond buffer ±3SD; no single direction) at 10 µM; 4% of 2,400 active;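 further: parental cells lack the transporter so any hit is non-specific; ratio is peak minus trough fluorescence over baseline after EC90 choline challenge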
A number is an active result; – = inactive; · = not tested or not shown.

SMILES | CHT block | TNAP act hiacc | ABCB6 inh 2 | TNAP inh no acc | TNAP inh hi DEA | CHT PAM | CHT block conf | HEK293 CHT ctr
COc1cc(CCC(=O)OCC(=O)Nc2ccc(C)cc2Cl)cc(OC)c1OC | – | · | – | · | · | – | · | ·
CC1CCCCC1NC(=S)Nc1ccc(SC(F)F)cc1 (configuration not stated) | -5.5 | – | – | – | – | – | 66% | –
Cc1ccc(N2CC(C(=O)N3CCN(c4ccccn4)CC3)CC2=O)cc1 (configuration not stated) | · | · | – | · | · | · | · | ·
C[N+](C)(C)CC=O | -6 | · | – | · | · | – | 22% | –
CCc1ccc2oc(C(=O)NCC(c3ccc(OC)cc3)N3CCCCC3)c(C)c2c1 (configuration not stated) | -6 | · | – | · | · | – | 61% | –
CCOC(=O)c1c(N)c2cc([N+](=O)[O-])ccc2n1C | – | · | – | · | · | – | · | ·
O=C(COC(=O)c1cccc(S(=O)(=O)Nc2ccc(F)cc2)c1)NCCN1C(=O)CSC1=O | – | · | – | · | · | – | · | ·
COc1cc2c(oc(=O)c3cc(C)cc(OC)c32)c2c(C3OC(C)C(O)C(C)(O)C3O)ccc(O)c12 (configuration not stated) | · | · | – | · | · | · | · | ·
Cc1cccc(CC(Cc2nc3ccccc3[nH]2)c2nc3ccccc3[nH]2)c1 (configuration not stated) | -9 | – | – | – | – | – | 59% | –
COc1ccccc1CNC(=O)C(c1ccccc1)c1ccccc1 | – | · | – | · | · | – | · | ·
CN(C)CCCn1c2c(c(SCC(=O)Nc3ccc4c(c3)OCCO4)nc1=O)CCC2 | – | · | – | · | · | – | · | ·
CS(=O)(=O)c1ncc(Cl)c(C(=O)Nc2ccc(N3CCOCC3)cc2)n1 | -6.92 | – | – | – | – | – | 55.8% | –
CCOc1cc(Br)ccc1S(=O)(=O)NCc1ccccc1 | -6.26 | – | – | – | – | – | – | –
CC(C)CC(NS(=O)(=O)OCC(Cl)(Cl)Cl)c1ccccc1 (configuration not stated) | – | · | – | · | · | – | · | ·
COc1ccccc1C(=O)Nc1onc(C)c1C#N | -6.4 | – | – | – | – | – | – | –
CC(C)(C)OC(=O)NCCc1nnc(SCC(N)=O)o1 | – | – | – | – | – | – | · | ·
COc1ccc(C(CNC(=O)c2cc(S(=O)(=O)NCc3ccccc3)ccc2C)N2CCOCC2)cc1 (configuration not stated) | -10 | · | – | · | · | – | 19% | –
CCc1ccc(-n2c(C)cc(/C=N/NC(=O)OC)c2C)cc1 | -8.63 | – | – | – | – | – | 61.7% | –
CCOc1ccccc1NC(=O)CSc1nnc(Cc2cccn2C)n1-c1ccc(F)cc1 | – | – | – | – | – | – | · | ·
c1ccc(CCc2nn3c(Cc4ccccc4)nnc3s2)cc1 | -5.4 | – | – | – | – | – | 56% | –
O=C1/C(=C\c2ccccn2)SC(=S)N1c1ccc(S(=O)(=O)Nc2nccs2)cc1 | -7 | · | – | · | · | – | – | –
CC(=O)N1CCN(c2cc(N3CCCC3)c(F)cc2[N+](=O)[O-])CC1 | – | – | – | – | – | – | · | ·
O=C(c1cccc(S(=O)(=O)N2CCOCC2)c1)N1CCN(C/C=C/c2ccccc2)CC1 | · | · | – | · | · | · | · | ·
Cc1ncoc1C(=O)Nc1ccc(Oc2ccccc2)cc1 | -6 | – | – | – | – | – | 57% | –
Oc1c(Br)cc(Br)cc1C=Nc1ccc2c(c1)OCCO2 | -5.35 | – | – | – | – | – | – | –
SMILES | CHT block | TNAP act hiacc | ABCB6 inh 2 | TNAP inh no acc | TNAP inh hi DEA | CHT PAM | CHT block conf | HEK293 CHT ctr
Cc1cc(C)c(C#N)c(N2CCN(Cc3ccc4c(c3)OCO4)CC2)n1 | – | – | – | – | – | – | · | ·
Cc1ccc(N2NC(=O)/C(=C\c3cc4c(cc3[N+](=O)[O-])OCO4)C2=O)cc1C | -5 | – | – | – | – | – | 42% | –
COc1cccc(CNS(=O)(=O)c2ccc3c(c2)CC(C)N3C(=O)C2CC2)c1 (configuration not stated) | – | · | – | · | · | – | · | ·
CC(=O)C1C(c2ccc(Cl)cc2)c2c(noc2C)CC1(C)O (configuration not stated) | – | · | – | · | · | – | · | ·
OC(CN1CCCCC1)Cn1c2ccccc2c2ccccc21 (configuration not stated) | – | · | – | · | · | – | · | ·
CCN1CCN(c2ncnc3scc(-c4ccc(OC)cc4)c23)CC1 | -5.3 | · | – | · | · | – | 51% | –
CC(=O)N1CCc2cc(S(=O)(=O)N3CCCCCC3)ccc21 | – | · | – | · | · | – | · | ·
O=C(CN1C(=O)NC2(CCc3ccccc32)C1=O)Nc1ccc(Cl)cc1F (configuration not stated) | · | · | – | · | · | · | · | ·
Cc1cc(C)n(CCNC(=O)CC2C(=O)NCCN2Cc2ccccc2C(F)(F)F)n1 (configuration not stated) | -6.4 | – | – | – | – | – | – | –
CC1CC(C)CN(C(=O)COc2ccc([N+](=O)[O-])cc2Cl)C1 (configuration not stated) | -6.1 | – | – | – | – | – | – | –
COc1ccccc1CNC(=O)COC(=O)c1ccccc1SCC(=O)N1CCCC1 | – | · | – | · | · | – | · | ·
COc1ccc(CNS(=O)(=O)c2ccc3c(c2)CC(C)N3C(=O)C2CC2)cc1 (configuration not stated) | -5 | · | – | · | · | – | – | –
Cc1ccc(N2CCN(C(=O)C3CCCN(c4ncnc5c4nc4n5CCCCC4)C3)CC2)c(C)c1 (configuration not stated) | -5.9 | · | – | · | · | – | 45% | –
C=C(C)CSc1nnc(CCCCCNC(=O)OC(C)(C)C)o1 | -6 | · | – | · | · | – | 68% | –
COc1cc(C(=O)c2ccc3c(c2)OCO3)cc(OC)c1OC | · | · | – | · | · | · | · | ·
Cn1ccnc1Sc1ccc(C=O)cc1[N+](=O)[O-] | -6.3 | – | – | – | – | – | – | –
C=C[C@@]1(C)CC(=O)[C@]2(O)[C@@]3(C)[C@@H](O)CCC(C)(C)[C@@H]3[C@H](OC(C)=O)[C@H](O)[C@@]2(C)O1 | -8.1 | · | – | · | · | – | 37% | –

Bioassay records: PubChem BioAssay, several laboratories
